Active and inactive are the calls of the source. The rule behind the calls is not given here.
Legend:
[1] = target: Gamma-aminobutyric acid receptor subunit alpha-1/beta-3 (Rattus norvegicus) (UniProt P62813+P63079); test: Displacement of [3H]EBOB from rat GABA-A receptor alpha1beta3 expressed in HEK293 cell membranes at 10 uM after 90 mins by liquid scintillation counting analysis relative to control
How it was run: (§1)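 Crude membranes from HEK 293 cells transiently Ca-phosphate-transfected with rat subunit cDNAs, harvested at 48 h. Membranes (150-200 µg protein) incubated with 3 nM [3H]EBOB in 50 mM Tris/citrate pH 7.3 plus 0.2 M NaCl. Compound up to 10 µM, final DMSO 0.1%, no GABA, 90 min at 21 °C. Bound radioligand collected by GF/C filtration and counted by scintillation.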

[2] = target: Gamma-aminobutyric acid receptor subunit alpha-6/beta-3/delta (Rattus norvegicus) (UniProt P18506+P30191+P63079); test: Displacement of [3H]EBOB from rat GABA-A receptor alpha6beta3delta expressed in HEK293 cell membranes up to 10 uM after 90 mins by liquid scintillation counting analysis relative to control; how it was run: as §1
[3] = target: T1, Gamma-aminobutyric acid receptor subunit alpha-6/beta-3/gamma-2 (Rattus norvegicus, UniProt P18508+P30191+P63079); test: Displacement of [3H]EBOB from rat GABA-A receptor alpha6beta3gamma2 expressed in HEK293 cell membranes after 90 mins by liquid scintillation counting analysis; how it was run: as §1
[4] = species on record: Rattus norvegicus; test: Selectivity ratio of IC50 for rat GABA-A receptor alpha6beta3 expressed in HEK293 cells to IC50 for rat GABA-A receptor alpha6beta3delta expressed in HEK293 cells; format: cell-based
[5] = target: T2, Gamma-aminobutyric acid receptor subunit alpha-4/beta-3/delta (Rattus norvegicus, UniProt P18506+P28471+P63079); test: Displacement of [3H]EBOB from rat GABA-A receptor alpha4beta3delta expressed in HEK293 cell membranes after 90 mins by liquid scintillation counting analysis; how it was run: as §1
[6] = target: T3, Gamma-aminobutyric acid receptor subunit alpha-1/beta-3/delta (Rattus norvegicus) (UniProt P18506+P62813+P63079); test: Displacement of [3H]EBOB from rat GABA-A receptor alpha1beta3delta expressed in HEK293 cell membranes at 10 uM after 90 mins by liquid scintillation counting analysis relative to control; how it was run: as §1
[7] = target: Gamma-aminobutyric acid receptor subunit alpha-4/beta-3/gamma-2 (Rattus norvegicus, UniProt P18508+P28471+P63079); test: Displacement of [3H]EBOB from rat GABA-A receptor alpha4beta3gamma2 expressed in HEK293 cell membranes after 90 mins by liquid scintillation counting analysis; how it was run: as §1
[8] = target: T4, Gamma-aminobutyric acid receptor subunit alpha-4/beta-3/gamma-2 (Rattus norvegicus) (UniProt P18508+P28471+P63079); test: Agonist activity at rat […] GABA-A receptor alpha4beta3gamma2 expressed in HEK293 cells assessed as ratio of I0 to GABA Imax at 10 uM in absence of GABA by patch-clamp assay; format: cell-based
How it was run: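 Whole-cell patch clamp on single fluorescent HEK 293 cells 48 h after transient co-transfection with rat subunit cDNAs plus eGFP. Extracellular solution 135 mM NaCl, 5.3 mM KCl, 2 mM CaCl2, 2 mM MgSO4, 10 mM HEPES pH 7.4, perfused 3 mL/min. Compound at 10 µM without GABA. Current expressed relative to 1 mM GABA at the same receptor (I0/Imax GABA), mean ± S.D. of n experiments.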

[9] = species on record: Rattus norvegicus; test: Selectivity ratio of IC50 for rat GABA-A receptor alpha6beta3delta expressed in HEK293 cells to IC50 for rat GABA-A receptor alpha6beta2delta expressed in HEK293 cells; format: cell-based
[10] = target: Gamma-aminobutyric acid receptor subunit alpha-4/beta-3 (Rattus norvegicus, UniProt P28471+P63079); test: Displacement of [3H]EBOB from rat GABA-A receptor alpha4beta3 expressed in HEK293 cell membranes after 90 mins by liquid scintillation counting analysis; how it was run: as §1
[11] = target: Gamma-aminobutyric acid receptor subunit alpha-6/beta-3/gamma-2 (Rattus norvegicus) (UniProt P18508+P30191+P63079); test: Displacement of [3H]EBOB from rat GABA-A receptor alpha6beta3gamma2 expressed in HEK293 cell membranes up to 10 uM after 90 mins by liquid scintillation counting analysis relative to control; how it was run: as §1
[12] = target: Gamma-aminobutyric acid receptor subunit alpha-6/beta-3 (Rattus norvegicus) (UniProt P30191+P63079); test: Modulation of rat […] GABA-A receptor alpha6beta3 expressed in HEK293 cells up to 10 uM in presence of GABA by patch-clamp assay relative to control; format: cell-based
How it was run: (§2)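 Rat GABA-A subunits were transiently co-transfected with eGFP into HEK293 cells on coverslips. Fluorescent cells were recorded by whole-cell patch clamp 48 h later; bath pH 7.4, KCl/KOH pipette pH 7.2. Compound was applied at increasing concentrations up to 10 µM with the receptor-specific GABA EC20. Peak currents were fitted logistically for EC50, Hill and % modulation, as mean ± S.E.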

[13] = target: T1, Gamma-aminobutyric acid receptor subunit alpha-6/beta-3/gamma-2; test: Modulation of rat […] GABA-A receptor alpha6beta3gamma2 expressed in HEK293 cells in presence of GABA by patch-clamp assay; format: cell-based; how it was run: as §2
[14] = target: Gamma-aminobutyric acid receptor subunit alpha-6/beta-2/delta (Rattus norvegicus, UniProt P18506+P30191+P63138); test: Displacement of [3H]EBOB from rat GABA-A receptor alpha6beta2delta expressed in HEK293 cell membranes after 90 mins by liquid scintillation counting analysis; how it was run: as §1
[15] = target: T2, Gamma-aminobutyric acid receptor subunit alpha-4/beta-3/delta; test: Modulation of rat […] GABA-A receptor alpha4beta3delta expressed in HEK293 cells in presence of GABA by patch-clamp assay; format: cell-based; how it was run: as §2
[16] = target: T4, Gamma-aminobutyric acid receptor subunit alpha-4/beta-3/gamma-2 (Rattus norvegicus); test: Modulation of rat eGFP-fused GABA-A receptor alpha4beta3gamma2 expressed in HEK293 cells at <=1 uM in presence of GABA by patch-clamp assay relative to control; format: cell-based
[17] = species on record: Rattus norvegicus; test: Selectivity ratio of IC50 for rat GABA-A receptor alpha4beta3gamma2 expressed in HEK293 cells to IC50 for rat GABA-A receptor alpha4beta3delta expressed in HEK293 cells; format: cell-based
[18] = target: GABA A receptor alpha-6/beta-2/gamma-2 (Rattus norvegicus) (UniProt P18508+P30191+P63138); test: Displacement of [3H]EBOB from rat GABA-A receptor alpha6beta2gamma2 expressed in HEK293 cell membranes up to 10 uM after 90 mins by liquid scintillation counting analysis relative to control; how it was run: as §1
[19] = target: Gamma-aminobutyric acid receptor subunit alpha-6/beta-2 (Rattus norvegicus, UniProt P30191+P63138); test: Displacement of [3H]EBOB from rat GABA-A receptor alpha6beta2 expressed in HEK293 cell membranes after 90 mins by liquid scintillation counting analysis; how it was run: as §1
[20] = target: T3, Gamma-aminobutyric acid receptor subunit alpha-1/beta-3/delta (Rattus norvegicus); test: Modulation of rat […] GABA-A receptor alpha1beta3delta expressed in HEK293 cells up to 10 uM in presence of GABA by patch-clamp assay relative to control; format: cell-based; how it was run: as §2
[21] = target: Gamma-aminobutyric acid receptor subunit alpha-6/beta-2 (Rattus norvegicus) (UniProt P30191+P63138); test: Displacement of [3H]EBOB from rat GABA-A receptor alpha6beta2 expressed in HEK293 cell membranes up to 10 uM after 90 mins by liquid scintillation counting analysis relative to control; how it was run: as §1

T2 sequence (P18506 whole entry): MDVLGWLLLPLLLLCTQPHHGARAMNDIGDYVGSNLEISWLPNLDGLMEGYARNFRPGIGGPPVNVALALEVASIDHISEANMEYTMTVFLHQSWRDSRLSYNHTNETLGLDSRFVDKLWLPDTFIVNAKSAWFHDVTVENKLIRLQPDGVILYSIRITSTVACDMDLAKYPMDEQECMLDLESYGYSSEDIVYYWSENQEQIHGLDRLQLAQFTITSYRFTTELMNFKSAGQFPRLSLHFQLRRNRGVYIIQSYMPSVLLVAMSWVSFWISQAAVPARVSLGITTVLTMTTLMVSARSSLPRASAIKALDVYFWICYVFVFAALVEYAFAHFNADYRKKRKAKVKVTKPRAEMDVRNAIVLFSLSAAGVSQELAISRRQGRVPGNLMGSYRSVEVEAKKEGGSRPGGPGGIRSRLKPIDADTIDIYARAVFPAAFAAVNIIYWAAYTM
T2 sequence (P28471 whole entry): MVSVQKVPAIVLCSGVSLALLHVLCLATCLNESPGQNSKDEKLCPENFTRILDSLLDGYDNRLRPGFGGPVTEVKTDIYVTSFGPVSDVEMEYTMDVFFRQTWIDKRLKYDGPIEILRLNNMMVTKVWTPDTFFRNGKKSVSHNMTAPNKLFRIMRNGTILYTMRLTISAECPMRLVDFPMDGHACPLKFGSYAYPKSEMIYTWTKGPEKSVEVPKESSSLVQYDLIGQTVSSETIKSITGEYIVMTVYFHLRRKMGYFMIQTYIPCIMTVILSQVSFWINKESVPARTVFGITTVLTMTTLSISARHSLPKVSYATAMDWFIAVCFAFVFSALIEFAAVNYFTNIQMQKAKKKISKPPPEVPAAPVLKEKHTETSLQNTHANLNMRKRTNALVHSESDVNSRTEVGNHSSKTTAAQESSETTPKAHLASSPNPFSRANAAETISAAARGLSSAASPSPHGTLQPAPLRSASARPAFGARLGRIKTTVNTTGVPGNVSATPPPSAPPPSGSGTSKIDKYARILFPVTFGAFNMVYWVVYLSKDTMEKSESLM
T2 sequence (P63079 whole entry): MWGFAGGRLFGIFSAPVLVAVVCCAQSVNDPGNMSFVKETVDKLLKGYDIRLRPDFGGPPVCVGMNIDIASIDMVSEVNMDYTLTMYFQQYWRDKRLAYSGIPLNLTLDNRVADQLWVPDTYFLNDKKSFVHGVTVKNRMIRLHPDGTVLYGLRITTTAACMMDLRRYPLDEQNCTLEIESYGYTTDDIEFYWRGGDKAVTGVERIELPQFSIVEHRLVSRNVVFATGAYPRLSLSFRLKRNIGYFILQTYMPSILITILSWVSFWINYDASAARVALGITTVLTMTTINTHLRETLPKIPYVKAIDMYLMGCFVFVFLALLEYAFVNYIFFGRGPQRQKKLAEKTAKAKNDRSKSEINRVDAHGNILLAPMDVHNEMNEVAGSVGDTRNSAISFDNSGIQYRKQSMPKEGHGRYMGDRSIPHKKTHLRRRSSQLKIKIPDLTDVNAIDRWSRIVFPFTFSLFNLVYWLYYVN
T1 sequence (P18508 whole entry): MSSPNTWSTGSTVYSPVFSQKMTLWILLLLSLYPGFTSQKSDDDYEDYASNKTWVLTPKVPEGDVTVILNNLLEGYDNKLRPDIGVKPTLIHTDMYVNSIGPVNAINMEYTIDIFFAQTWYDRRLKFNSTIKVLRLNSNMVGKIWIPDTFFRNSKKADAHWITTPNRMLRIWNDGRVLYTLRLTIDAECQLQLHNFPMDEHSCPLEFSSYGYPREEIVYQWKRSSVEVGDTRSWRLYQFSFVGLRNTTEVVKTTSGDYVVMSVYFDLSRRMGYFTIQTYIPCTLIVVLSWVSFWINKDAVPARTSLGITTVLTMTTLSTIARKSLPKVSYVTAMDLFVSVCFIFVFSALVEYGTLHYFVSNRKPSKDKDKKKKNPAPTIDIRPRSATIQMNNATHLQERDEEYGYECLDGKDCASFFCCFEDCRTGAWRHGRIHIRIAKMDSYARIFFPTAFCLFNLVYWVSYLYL
T1 sequence (P30191 whole entry): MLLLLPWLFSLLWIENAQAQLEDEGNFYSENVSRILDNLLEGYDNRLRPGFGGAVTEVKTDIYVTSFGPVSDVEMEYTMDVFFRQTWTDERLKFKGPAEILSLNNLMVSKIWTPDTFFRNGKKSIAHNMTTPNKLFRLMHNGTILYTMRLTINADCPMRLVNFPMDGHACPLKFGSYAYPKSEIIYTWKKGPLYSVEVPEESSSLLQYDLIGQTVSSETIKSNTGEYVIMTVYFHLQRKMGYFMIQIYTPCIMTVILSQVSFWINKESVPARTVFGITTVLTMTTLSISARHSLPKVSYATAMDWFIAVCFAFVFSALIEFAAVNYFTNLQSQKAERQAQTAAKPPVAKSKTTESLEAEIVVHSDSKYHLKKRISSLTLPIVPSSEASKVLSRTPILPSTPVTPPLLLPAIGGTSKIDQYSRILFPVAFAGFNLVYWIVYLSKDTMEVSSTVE
T1 sequence (P63079 whole entry): as the sequence (P63079 whole entry) above
Gamma-aminobutyric acid receptor subunit alpha-6/beta-2/delta, sequence (P18506 whole entry): as the sequence (P18506 whole entry) above
Gamma-aminobutyric acid receptor subunit alpha-6/beta-2/delta, sequence (P30191 whole entry): as the sequence (P30191 whole entry) above
Gamma-aminobutyric acid receptor subunit alpha-6/beta-2/delta, sequence (P63138 whole entry): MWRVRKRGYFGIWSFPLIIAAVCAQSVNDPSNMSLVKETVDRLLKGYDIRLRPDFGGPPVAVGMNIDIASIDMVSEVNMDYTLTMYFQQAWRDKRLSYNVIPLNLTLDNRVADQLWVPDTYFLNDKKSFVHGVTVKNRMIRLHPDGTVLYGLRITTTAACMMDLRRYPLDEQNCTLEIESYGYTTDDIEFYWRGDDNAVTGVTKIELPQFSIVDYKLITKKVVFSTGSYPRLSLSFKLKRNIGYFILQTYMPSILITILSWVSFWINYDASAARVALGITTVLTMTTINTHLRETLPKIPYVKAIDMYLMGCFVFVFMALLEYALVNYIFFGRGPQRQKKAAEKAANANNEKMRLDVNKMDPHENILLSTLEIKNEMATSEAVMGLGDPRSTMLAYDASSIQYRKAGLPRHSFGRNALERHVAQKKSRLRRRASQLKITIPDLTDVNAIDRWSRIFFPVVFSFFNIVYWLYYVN
Gamma-aminobutyric acid receptor subunit alpha-4/beta-3, sequence (P28471 whole entry): as the sequence (P28471 whole entry) above
Gamma-aminobutyric acid receptor subunit alpha-4/beta-3, sequence (P63079 whole entry): as the sequence (P63079 whole entry) above
Gamma-aminobutyric acid receptor subunit alpha-6/beta-2, sequence (P30191 whole entry): as the sequence (P30191 whole entry) above
Gamma-aminobutyric acid receptor subunit alpha-6/beta-2, sequence (P63138 whole entry): as the sequence (P63138 whole entry) above
Gamma-aminobutyric acid receptor subunit alpha-4/beta-3/gamma-2, sequence (P18508 whole entry): as the sequence (P18508 whole entry) above
Gamma-aminobutyric acid receptor subunit alpha-4/beta-3/gamma-2, sequence (P28471 whole entry): as the sequence (P28471 whole entry) above
Gamma-aminobutyric acid receptor subunit alpha-4/beta-3/gamma-2, sequence (P63079 whole entry): as the sequence (P63079 whole entry) above

Imax [1]: 25% | Imax [2]: 84% | IC50 [3]: 930 nM | IC50 [5]: 510 nM | Imax [6]: 18% | IC50 [7]: 3290 nM | Ratio [8]: 0.163 | IC50 [10]: 1860 nM | Imax [11]: 94% | Activity [12]: 1140% | EC50 [13]: 870 nM | IC50 [14]: 150 nM | EC50 [15]: 150 nM | Activity [16]: inactive | Imax [18]: 89% | IC50 [19]: 630 nM | Activity [20]: 201% | Imax [21]: 93%
Structure (SMILES): O=C(Nc1c(-c2cccs2)nc2c(Br)cc(Br)cn12)c1ccc(Cl)cc1
Ratio IC50 [4]: 2.5 | Ratio IC50 [9]: 2 | Ratio IC50 [17]: 7

— ChEMBL document CHEMBL4190374, “Structure-Function Evaluation of Imidazopyridine Derivatives Selective for δ-Subunit-Containing γ-Aminobutyric Acid Type A (GABAA) Receptors” (J Med Chem, 2018)
